From publication PMC5357606 (Journal of the American Chemical Society, 2017)
Like-named read-outs stand apart in the source and are kept apart here.

How the values were obtained:
[1] = target: T1, InhA (Mycobacterium tuberculosis, UniProt P9WGR1); assay: [32P]-NAD+ direct dissociation kinetics; type: binding; settings: 32P-NAD+ direct dissociation method
Summary of the method: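 InhA expressed in E. coli BL21(DE3) pLysS and purified by Ni2+-NTA and size exclusion. Ternary complex formed with 15 μM InhA, 20 μM NAD+ plus [32P]-NAD+, and 200 μM inhibitor in 30 mM PIPES pH 6.8, 150 mM NaCl, 1 mM EDTA. Spin column removed free ligand; rapid dilution into buffer started dissociation. Timed aliquots ultrafiltered (10 kDa). Run at 20 °C, or 25 °C for two compounds. kon,overall from koff via Equation 5.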

[2] = target: T1, InhA; assay: Second-harmonic generation; type: binding; settings: 10 μM compound
[3] = test system: M. tuberculosis; assay: MIC determination, microplate Alamar Blue assay; type: cell-based; settings: 37 °C, 6 days + 24 h
[4] = target: T1, InhA; assay: Progress curve analysis of InhA inhibition; type: biochemical; settings: for kon, overall: (k5+k6)/Ki^app; for k5: EI to EI*; for k6: EI* to EI; for tR: residence time from progress curve analysis
[5] = 20 °C, calculated from Ki^app, Ki^*app, k6
[6] = read-out: Ki^*app, 20 °C, final EI* complex
[7] = read-out: Ki^app, 20 °C, initial EI complex

T1 sequence (P9WGR1 whole entry, looked up): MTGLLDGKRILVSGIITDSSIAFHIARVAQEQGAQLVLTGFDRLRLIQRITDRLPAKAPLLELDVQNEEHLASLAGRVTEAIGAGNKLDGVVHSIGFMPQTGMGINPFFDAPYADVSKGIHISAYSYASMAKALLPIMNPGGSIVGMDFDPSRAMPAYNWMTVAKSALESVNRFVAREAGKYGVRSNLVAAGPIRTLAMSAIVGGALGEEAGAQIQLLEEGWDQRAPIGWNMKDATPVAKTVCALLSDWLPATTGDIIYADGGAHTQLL

For `CCCCCCc1ccc(Oc2ccccc2C#N)c(O)c1` [PT119], the tR direct dissociation ([1]; 20 °C) was 47 ± 4 min, the “time course of SHG conformational change” value ([2]; 30-min time course) was “require a longer time to reach a plateau compared to PT155” and the “increase in SHG intensity” value ([2]; 30 min after addition, His-tagged InhA, N = 4, mean ± SE) was 13.1± 0.8%. For the same compound, the MIC [3] was 2.5 µg/mL, the “kon, overall” value ([4]; 20 °C) was 8330 M⁻¹ s⁻¹ and the k5 [4, 5] was 5.0 min⁻¹. For the same compound, the k6 ([4]; 20 °C) was 0.020 ± 0.0040 min⁻¹, the tR ([4]; 20 °C) was 50 ± 0.4 min and the Ki [4, 6] was 40 ± 1 nM. The Ki [4, 7] was 10000 ± 2000 nM.

Compound `Cc1ccccc1Oc1ccc(Cn2cc(-c3ccccc3)nn2)cc1O` [PT163] has a tR direct dissociation ([1]; 25 °C) of 114 ± 18 min, a k5 ([4]; 25 °C, calculated) of 3.20 min⁻¹ and a k6 ([4]; 25 °C) of 0.0092 ± 0.002 min⁻¹. For the same compound, the tR ([4]; 25 °C) was 113 ± 28 min.

In the case of `CCCCCCc1ccc(Oc2ccccc2C)c(O)c1` [PT70], the tR direct dissociation ([1]; 20 °C) is reported as 40 ± 4 min, the MIC [3] is reported as 3.13 µg/mL and the “kon, overall” value ([4]; 20 °C) is reported as 20000 M⁻¹ s⁻¹. For the same compound, the k5 [4, 5] was 0.23 min⁻¹, the k6 ([4]; 20 °C) was 0.036 ± 0.010 min⁻¹ and the tR ([4]; 20 °C) was 30 ± 7 min. The Ki [4, 6] was 29 ± 4 nM and the Ki [4, 7] was 210 ± 34 nM.

With `CCCCCCc1ccc(Oc2ccccc2Cl)c(O)c1` [PT91] the tR direct dissociation ([1]; 20 °C) was 148 ± 13 min, the MIC [3] was 1.56 µg/mL and the “kon, overall” value ([4]; 20 °C) was 41700 M⁻¹ s⁻¹. For the same compound, the k5 [4, 5] was 0.12 min⁻¹, the k6 ([4]; 20 °C) was 0.013 ± 0.005 min⁻¹ and the tR ([4]; 20 °C) was 90 ± 37 min. It also gave a Ki [4, 6] of 5 ± 2 nM and a Ki [4, 7] of 52 ± 25 nM.

With `CCCCCCc1ccc(Oc2ccccc2F)c(O)c1` [PT113] the tR direct dissociation ([1]; 20 °C) was 31 ± 5 min, the k5 [4, 5] was 0.18 min⁻¹ and the k6 ([4]; 20 °C) was 0.026 ± 0.004 min⁻¹. For the same compound, the tR ([4]; 20 °C) was 38 ± 5 min, the Ki ([4]; Ki^*app, 20 °C, final EI* complex) was 27 ± 1 nM and the Ki ([4]; Ki^app, 20 °C, initial EI complex) was 220 ± 6 nM. The kon ([4]; read-out: kon, overall) was 16000 M⁻¹ s⁻¹.
